Reference: ChEMBL document CHEMBL4028851, “Discovery of Potent Small-Molecule Inhibitors of Ubiquitin-Conjugating Enzyme UbcH5c from α-Santonin Derivatives” (J Med Chem, 2017)
The source made the active and inactive calls. The calls are words filed in the database; no cut-off is given here.

Tests used:
[1] = biological target: T1, Ubiquitin-conjugating enzyme E2 D3 (Homo sapiens, UniProt P61077); experiment: Inhibition of UbcH5c (unknown origin) at 1 uM preincubated for 15 mins followed by E1, Ub and ATP addition measured after 40 mins by Western blot analysis
T1 sequence (P61077 whole entry, looked up): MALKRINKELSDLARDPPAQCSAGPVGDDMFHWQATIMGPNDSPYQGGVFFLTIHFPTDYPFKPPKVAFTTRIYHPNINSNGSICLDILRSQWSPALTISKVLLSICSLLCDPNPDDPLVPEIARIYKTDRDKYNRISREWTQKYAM

[2] = in vitro; conditions: human, HEK-293T cells
[3] = biological target: Ubiquitin-conjugating enzyme E2 D3 (Mus musculus) (UniProt P61079); experiment: Inhibition of UbcH5c in mouse b.End3 cells assessed as decrease in TNF-alpha-mediated IkB-alpha phosphorylation at 10 uM preincubated for 2 hrs followed by TNF-alpha stimulation for 20 mins by Western blot analysis; format: cell-based
Chain of Ubiquitin-conjugating enzyme E2 D3 (Mus musculus) (P61079 whole entry, looked up): as the sequence (P61077 whole entry, looked up) above
Outline: (§1)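 bEnd.3 cells (DMEM, 10% FBS) were pretreated with compound at 2.5, 5 or 10 µM for 2 h, then stimulated with 20 ng/mL TNF-α (15 min in the methods, 20 min in the legend). Lysates were run on 10% SDS-PAGE and immunoblotted for phospho-IκBα, IκBα, phospho-p65 and p65, with GAPDH as loading control.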

[4] = biological target: Ubiquitin-conjugating enzyme E2 D3 (Mus musculus) (UniProt P61079); experiment: Inhibition of UbcH5c in mouse b.End3 cells assessed as decrease in TNF-alpha-mediated IkB-alpha degradation at 10 uM preincubated for 2 hrs followed by TNF-alpha stimulation for 15 mins by Western blot analysis
[5] = biological target: T1, Ubiquitin-conjugating enzyme E2 D3; experiment: Binding affinity to human recombinant UbcH5c by SPR analysis
[6] = biological target: Ubiquitin-conjugating enzyme E2 D3 (Mus musculus) (UniProt P61079); experiment: Inhibition of UbcH5c in mouse b.End3 cells assessed as decrease in TNF-alpha-mediated IkB-alpha degradation preincubated for 2 hrs followed by TNF-alpha stimulation for 20 mins by Western blot analysis; format: cell-based; outline: as §1
[7] = biological target: Ubiquitin-conjugating enzyme E2 D3 (Mus musculus) (UniProt P61079); experiment: Inhibition of UbcH5c in mouse b.End3 cells assessed as decrease in TNF-alpha-mediated IkB-alpha phosphorylation preincubated for 2 hrs followed by TNF-alpha stimulation for 20 mins by Western blot analysis; format: cell-based; outline: as §1
[8] = biological target: Ubiquitin-conjugating enzyme E2 D3 (Mus musculus) (UniProt P61079); experiment: Inhibition of UbcH5c in mouse b.End3 cells assessed as decrease in TNF-alpha-mediated p65 phosphorylation preincubated for 2 hrs followed by TNF-alpha stimulation for 20 mins by Western blot analysis; format: cell-based; outline: as §1

| inhibition [1] | inhibition [3] | inhibition [4] | Structure (SMILES) | cytotoxicity at 5 µM [2] | also measured |
| --- | --- | --- | --- | --- | --- |
| inactive | – | – | C=C1C(=O)O[C@@H]2C3[C@@H](C)[C@@H](OC(=O)CCC)CC[C@]3(C)CC[C@@H]12 (some centres not stated) | – | – |
| inactive | – | – | C=C1C(=O)O[C@@H]2C3[C@@H](C)[C@@H](OC(=O)CCCC)CC[C@]3(C)CC[C@@H]12 (some centres not stated) | – | – |
| inactive | – | – | C=C1C(=O)O[C@@H]2C3[C@@H](C)[C@@H](OC(=O)CC)CC[C@]3(C)CC[C@@H]12 (some centres not stated) | – | – |
| – | – | – | C=C1C(=O)O[C@H]2c3c(C)c(OCc4ccccc4C(F)(F)F)cc(C)c3CC[C@@H]12 | < 20% | – |
| – | – | – | C=C1C(=O)O[C@@H]2C3=C(C)[C@@H](OC(=O)c4ccc(C)cc4)CC3[C@](C)(OC(C)=O)CC[C@@H]12 (some centres not stated) | < 20% | – |
| – | – | – | C=C1C(=O)O[C@@H]2C3[C@@H](C)[C@@H](OC(=O)c4ccco4)CC[C@]3(C)CC[C@@H]12 (some centres not stated) | < 20% | – |
| inactive | – | – | C=C1C(=O)O[C@@H]2C3[C@@H](C)[C@@H](OC(C)=O)CC[C@]3(C)CC[C@@H]12 (some centres not stated) | – | – |
| – | – | – | C=C1C(=O)O[C@H]2c3c(C)c(OCc4ccc(OC(F)(F)F)cc4)cc(C)c3CC[C@@H]12 | < 20% | – |
| – | Active | Active | C=C1C(=O)O[C@@H]2C[C@]3(C)C(=C[C@H]12)[C@@H](C)CC[C@H]3O | – | Kd [5]: 2580 nM |
| inactive | – | – | C=C1C(=O)O[C@@H]2C3[C@@H](C)[C@@H](OC(=O)C4CCCCC4)CC[C@]3(C)CC[C@@H]12 (some centres not stated) | – | – |
| – | Active | Active | C=C1C(=O)O[C@@H]2C3=C(C)[C@@H](OC(=O)c4ccccc4)CC3[C@](C)(OC(C)=O)CC[C@@H]12 (some centres not stated) | < 20% | inhibition [6]: Dose-dependent effect; inhibition [7]: Dose-dependent effect; inhibition [8]: Dose-dependent effect |
| – | – | – | C=C1C(=O)O[C@H]2c3c(C)c(OC(=O)c4cccnc4)cc(C)c3CC[C@@H]12 | < 20% | – |
| – | Active | Active | C=C1C(=O)O[C@@H]2C3[C@@H](C)[C@@H](OC(=O)c4cccc(I)c4)CC[C@]3(C)CC[C@@H]12 (some centres not stated) | < 20% | inhibition [6]: Dose-dependent effect; inhibition [7]: Dose-dependent effect; inhibition [8]: Dose-dependent effect |
| – | – | – | C=C1C(=O)O[C@H]2c3c(C)c(OC(=O)/C=C/c4cccs4)cc(C)c3CC[C@@H]12 | < 20% | – |
| – | Active | Active | C=C1C(=O)O[C@H]2c3c(C)c(OC(=O)/C=C/c4cccnc4)cc(C)c3CC[C@@H]12 | < 20% | inhibition [6]: Dose-dependent effect; inhibition [7]: Dose-dependent effect; inhibition [8]: Dose-dependent effect |
| – | Active | Active | C=C1C(=O)O[C@@H]2C3[C@@H](C)[C@@H](OC(=O)c4ccc(I)cc4)CC[C@]3(C)CC[C@@H]12 (some centres not stated) | < 20% | inhibition [6]: Dose-dependent effect; inhibition [7]: Dose-dependent effect; inhibition [8]: Dose-dependent effect |
| – | – | – | C=C1C(=O)O[C@H]2c3c(C)c(OC(=O)/C=C/c4ccc(OC(F)(F)F)cc4)cc(C)c3CC[C@@H]12 | < 20% | – |
| – | – | – | C=C1C(=O)O[C@@H]2C3=C(C)[C@@H](OC(=O)/C=C/c4ccc(OCCC)cc4)CC3[C@](C)(OC(C)=O)CC[C@@H]12 (some centres not stated) | < 20% | – |
| – | Active | Active | C=C1C(=O)O[C@@H]2C3=C(C)[C@@H](OC(=O)c4ccc(Cl)cc4)CC3[C@](C)(OC(C)=O)CC[C@@H]12 (some centres not stated) | < 20% | inhibition [6]: Dose-dependent effect; inhibition [7]: Dose-dependent effect; inhibition [8]: Dose-dependent effect |
| inactive | – | – | C=C1C(=O)O[C@@H]2C3[C@@H](C)[C@@H](OC(=O)C4CCCC4)CC[C@]3(C)CC[C@@H]12 (some centres not stated) | – | – |
